Source: publication PMC6102747 (Molecular Medicine Reports, 2018)
Read-outs that look alike come from different tables or passages of the source.

How the values were obtained:
Cyp3a2 [1] = assay: RT-qPCR mRNA expression in small intestine and liver; format: in vivo, rats; conditions: vs control
Bcrp [2] = assay: as above; format: in vivo, rats; conditions: vs control
Mdr1 = assay: RT-qPCR mRNA expression in small intestine and liver; format: in vivo, rats; conditions: vs control
Outline: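 Rats, 3 per group, dosed once daily for 7 days: phosphate buffer 5 ml/kg i.v., test compound 2.5/5/10 mg/kg i.v. in phosphate buffer, ketoconazole 75 mg/kg i.g. in olive oil, or verapamil 4 mg/kg i.g. in water. Olive oil 5 ml/kg gavaged 30 min after day-7 dose. Killed 24 h post-dose after overnight fast; liver and intestinal mucosa snap-frozen. qPCR: 40 cycles, 58°C annealing; 2−ΔΔCq.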

Gstm1 = assay: RT-qPCR mRNA expression in liver; format: in vivo, rats; conditions: vs control
Car = assay: RT-qPCR mRNA expression in small intestine and liver; format: in vivo, rats; conditions: vs control
Cyp3a2 [3] = format: in vivo, rats; conditions: vs control
Cyp3a1 [4] = assay: RT-qPCR mRNA expression in small intestine and liver; format: in vivo, rats; conditions: vs control
P-gp = assay: Western blot protein expression in small intestine and liver; format: in vivo, rats; conditions: vs control
[5] = Pharmacokinetics of CsA after oral administration; format: in vivo, Sprague-Dawley rats; conditions: rats; for increase in the CL/F of CsA / increase in the V/F of CsA / decrease in AUC0-t of CsA / decrease in AUC0-∞ of CsA / decrease in Cmax of CsA: oral CsA 10 mg/kg; for decrease in AUC0-t of CsA / decrease in AUC0-∞ of CsA / decrease in Cmax of CsA: vs control; for decrease in Cmax of CsA: P>0.05
Cyp3a1 [6] = format: in vivo, rats; conditions: vs control
Pxr [7] = format: in vivo, rats; conditions: vs control
Slco2b1 = assay: RT-qPCR mRNA expression in small intestine; format: in vivo, rats; conditions: vs control
Mrp2 = assay: Western blot protein expression in small intestine and liver; format: in vivo, rats; conditions: vs control, P<0.001
Ugt1a1 [8] = assay: as above; format: in vivo, rats; conditions: vs control, P<0.001
Sult1a1 [9] = assay: as above; format: in vivo, rats; conditions: vs control
Sult1a1 [10] = assay: RT-qPCR mRNA expression in small intestine and liver; format: in vivo, rats; conditions: vs control
Bcrp [11] = assay: Western blot protein expression in small intestine and liver; format: in vivo, rats; conditions: vs control
Pxr [12] = assay: RT-qPCR mRNA expression in small intestine and liver; format: in vivo, rats; conditions: small intestine, vs control, P<0.001
OATP1B2 = assay: Western blot protein expression in liver; format: in vivo, rats; conditions: vs control
Ugt1a1 [13] = assay: RT-qPCR mRNA expression in small intestine and liver; format: in vivo, rats; conditions: vs control
[14] = liver, high-dose Q3GA 10 mg/kg i.v. 7 days, P<0.01
[15] = liver, low-dose Q3GA 2.5 mg/kg i.v. 7 days, P<0.001
[16] = liver, middle-dose Q3GA 5 mg/kg i.v. 7 days, P<0.05
[17] = small intestine, high-dose Q3GA 10 mg/kg i.v. 7 days, P<0.001
[18] = small intestine, low-dose Q3GA 2.5 mg/kg i.v. 7 days, P<0.001
[19] = small intestine, middle-dose Q3GA 5 mg/kg i.v. 7 days
[20] = liver, low-dose Q3GA 2.5 mg/kg i.v. 7 days, P<0.01
[21] = small intestine, high-dose Q3GA 10 mg/kg i.v. 7 days, P<0.01
[22] = small intestine, middle-dose Q3GA 5 mg/kg i.v. 7 days, P<0.05
[23] = high-dose Q3GA 10 mg/kg i.v. 7 days
[24] = low-dose Q3GA 2.5 mg/kg i.v. 7 days, P<0.001
[25] = middle-dose Q3GA 5 mg/kg i.v. 7 days
[26] = liver, middle-dose Q3GA 5 mg/kg i.v. 7 days, P<0.001
[27] = small intestine, high-dose Q3GA 10 mg/kg i.v. 7 days, P<0.05
[28] = liver, high-dose Q3GA 10 mg/kg i.v. 7 days, P<0.001
[29] = liver, high-dose Q3GA 10 mg/kg i.v. 7 days, P<0.05
[30] = liver, middle-dose Q3GA 5 mg/kg i.v. 7 days, P<0.01
[31] = small intestine, middle-dose Q3GA 5 mg/kg i.v. 7 days, P<0.01
[32] = low-dose Q3GA 2.5 mg/kg i.v. 7 days
[33] = liver, low-dose Q3GA 2.5 mg/kg i.v. 7 days
[34] = small intestine, high-dose Q3GA 10 mg/kg i.v. 7 days
[35] = small intestine, low-dose Q3GA 2.5 mg/kg i.v. 7 days
[36] = liver, high-dose Q3GA 10 mg/kg i.v. 7 days

## O=c1c(O[C@@H]2O[C@H](CO)[C@@H](O)[C@H](O)[C@H]2O)c(-c2ccc(O)c(O)c2)oc2cc(O)cc(O)c12 [Q3GA, Quercetin-3-O-β-D-glucoside]
Cyp3a2 [1]; [14]
  decrease in Cyp3a2 mRNA expression: 34.64%
Cyp3a2 [1]; [15]
  decrease in Cyp3a2 mRNA expression: 64.68%
Cyp3a2 [1]; [16]
  decrease in Cyp3a2 mRNA expression: 26.18%
Cyp3a2 [1]; [17]
  decrease in Cyp3a2 mRNA expression: 39.36%
Cyp3a2 [1]; [18]
  decrease in Cyp3a2 mRNA expression: 49.70%
Cyp3a2 [1]; [19]
  decrease in Cyp3a2 mRNA expression: 17.93%
Bcrp [2]; liver, high-dose Q3GA 10 mg/kg i.v. 7 days, not significant
  decrease in Bcrp mRNA expression: 29.23%
Bcrp [2]; [20]
  decrease in Bcrp mRNA expression: 56.15%
Bcrp [2]; liver, middle-dose Q3GA 5 mg/kg i.v. 7 days, not significant
  decrease in Bcrp mRNA expression: 29.23%
Bcrp [2]; [21]
  decrease in Bcrp mRNA expression: 43.68%
Bcrp [2]; [18]
  decrease in Bcrp mRNA expression: 63.83%
Bcrp [2]; [22]
  decrease in Bcrp mRNA expression: 27.52%
Mdr1; [14]
  decrease in Mdr1 mRNA expression: 47.32%
Mdr1; [15]
  decrease in Mdr1 mRNA expression: 67.60%
Mdr1; [16]
  decrease in Mdr1 mRNA expression: 45.09%
Mdr1; [17]
  decrease in Mdr1 mRNA expression: 33.33%
Mdr1; [18]
  decrease in Mdr1 mRNA expression: 47.47%
Mdr1; small intestine, middle-dose Q3GA 5 mg/kg i.v. 7 days, P<0.001
  decrease in Mdr1 mRNA expression: 17.51%
Gstm1; [23]
  increase in Gstm1 mRNA expression: 75.09%
Gstm1; [24]
  increase in Gstm1 mRNA expression: 248.40%
Gstm1; [25]
  increase in Gstm1 mRNA expression: 85.41%
Car; [14]
  increase in Car mRNA expression: 74.60%
Car; [15]
  increase in Car mRNA expression: 224.76%
Car; [26]
  increase in Car mRNA expression: 98.73%
Car; [27]
  increase in Car mRNA expression: 117.54%
Car; [18]
  increase in Car mRNA expression: 265.44%
Car; [22]
  increase in Car mRNA expression: 99.57%
Cyp3a2 [3]; [28]
  decrease in CYP3A2 protein expression: 47.16%
Cyp3a2 [3]; [15]
  decrease in CYP3A2 protein expression: 54.18%
Cyp3a2 [3]; [26]
  decrease in CYP3A2 protein expression: 33.07%
Cyp3a2 [3]; [21]
  decrease in CYP3A2 protein expression: 38.67%
Cyp3a2 [3]; [18]
  decrease in CYP3A2 protein expression: 55.28%
Cyp3a2 [3]; [19]
  decrease in CYP3A2 protein expression: 21.68%
Cyp3a1 [4]; [29]
  decrease in Cyp3a1 mRNA expression: 33.73%
Cyp3a1 [4]; [15]
  decrease in Cyp3a1 mRNA expression: 65.14%
Cyp3a1 [4]; [26]
  decrease in Cyp3a1 mRNA expression: 54.94%
Cyp3a1 [4]; [27]
  decrease in Cyp3a1 mRNA expression: 43.57%
Cyp3a1 [4]; [18]
  decrease in Cyp3a1 mRNA expression: 63.78%
Cyp3a1 [4]; [19]
  decrease in Cyp3a1 mRNA expression: 26.08%
P-gp; [28]
  decrease in P-gp protein expression: 47.26%
P-gp; [15]
  decrease in P-gp protein expression: 67.93%
P-gp; [30]
  decrease in P-gp protein expression: 39.92%
P-gp; [17]
  decrease in P-gp protein expression: 41.70%
P-gp; [18]
  decrease in P-gp protein expression: 65.31%
P-gp; [31]
  decrease in P-gp protein expression: 30.22%
[5]; Q3GA 2.5, 5 or 10 mg/kg i.v. for 7 consecutive days
  effect on bioavailability of oral CsA: reduced the bioavailability of oral CsA
[5]; Q3GA 5 mg/kg daily i.v. 7 days
  increase in the CL/F of CsA: 72.71%
[5]; Q3GA 5 mg/kg daily i.v. 7 days, P<0.01
  increase in the V/F of CsA: 103.32%
[5]; Q3GA 10 mg/kg daily i.v. 7 days
  increase in the CL/F of CsA: 79.57%
[5]; Q3GA 10 mg/kg daily i.v. 7 days, P<0.05
  increase in the V/F of CsA: 93.19%
[5]; [23]
  decrease in AUC0-t of CsA: 47.79%
  decrease in AUC0-∞ of CsA: 46.30%
  decrease in Cmax of CsA: 40.41%
[5]; [32]
  decrease in AUC0-t of CsA: 34.26%
  decrease in AUC0-∞ of CsA: 34.66%
  decrease in Cmax of CsA: 33.12%
[5]; [25]
  decrease in AUC0-t of CsA: 36.32%
  decrease in AUC0-∞ of CsA: 34.81%
Cyp3a1 [6]; [14]
  decrease in CYP3A1 protein expression: 52.99%
Cyp3a1 [6]; [20]
  decrease in CYP3A1 protein expression: 57.66%
Cyp3a1 [6]; [16]
  decrease in CYP3A1 protein expression: 43.95%
Cyp3a1 [6]; [17]
  decrease in CYP3A1 protein expression: 62.95%
Cyp3a1 [6]; [18]
  decrease in CYP3A1 protein expression: 75.25%
Cyp3a1 [6]; [31]
  decrease in CYP3A1 protein expression: 39.22%
Pxr [7]; [20]
  increase in PXR protein expression: 182.93%
Pxr [7]; [21]
  increase in PXR protein expression: 147.68%
Pxr [7]; [18]
  increase in PXR protein expression: 258.85%
Pxr [7]; [22]
  increase in PXR protein expression: 81.66%
Slco2b1; high-dose Q3GA 10 mg/kg i.v. 7 days, P<0.01
  decrease in Slco2b1 mRNA expression: 39.57%
Slco2b1; [24]
  decrease in Slco2b1 mRNA expression: 62.19%
Slco2b1; [25]
  decrease in Slco2b1 mRNA expression: 20.49%
Mrp2; [33]
  decrease in MRP2 protein expression: 70.70%
Mrp2; [34]
  decrease in MRP2 protein expression: 50.84%
Mrp2; [35]
  decrease in MRP2 protein expression: 75.95%
Mrp2; [19]
  decrease in MRP2 protein expression: 42.60%
Ugt1a1 [8]; [36]
  decrease in UGT1A1 protein expression: 49.63%
Ugt1a1 [8]; [33]
  decrease in UGT1A1 protein expression: 71.06%
Ugt1a1 [8]; liver, middle-dose Q3GA 5 mg/kg i.v. 7 days
  decrease in UGT1A1 protein expression: 38.05%
Ugt1a1 [8]; [34]
  decrease in UGT1A1 protein expression: 46.57%
Ugt1a1 [8]; [35]
  decrease in UGT1A1 protein expression: 76.81%
Ugt1a1 [8]; [19]
  decrease in UGT1A1 protein expression: 36.26%
Sult1a1 [9]; [20]
  decrease in SULT1A1 protein expression: 75.89%
Sult1a1 [9]; [17]
  decrease in SULT1A1 protein expression: 57.47%
Sult1a1 [9]; [18]
  decrease in SULT1A1 protein expression: 75.44%
Sult1a1 [9]; [22]
  decrease in SULT1A1 protein expression: 36.33%
Sult1a1 [10]; [36]
  decrease in Sult1a1 mRNA expression: 18.39%
Sult1a1 [10]; [15]
  decrease in Sult1a1 mRNA expression: 58.06%
Sult1a1 [10]; [16]
  decrease in Sult1a1 mRNA expression: 31.94%
Sult1a1 [10]; [21]
  decrease in Sult1a1 mRNA expression: 52.02%
Sult1a1 [10]; [18]
  decrease in Sult1a1 mRNA expression: 64.54%
Sult1a1 [10]; [22]
  decrease in Sult1a1 mRNA expression: 33.80%
Bcrp [11]; [29]
  decrease in BCRP protein expression: 30.86%
Bcrp [11]; [15]
  decrease in BCRP protein expression: 69.78%
Bcrp [11]; [16]
  decrease in BCRP protein expression: 27.73%
Bcrp [11]; [21]
  decrease in BCRP protein expression: 36.44%
Bcrp [11]; [18]
  decrease in BCRP protein expression: 70.61%
Bcrp [11]; [22]
  decrease in BCRP protein expression: 32.93%
Pxr [12]; [23]
  increase in Pxr mRNA expression: 200.21%
Pxr [12]; [32]
  increase in Pxr mRNA expression: 415.18%
Pxr [12]; [25]
  increase in Pxr mRNA expression: 130.03%
OATP1B2; [23]
  decrease in OATP1B2 protein expression: 33.73%
OATP1B2; low-dose Q3GA 2.5 mg/kg i.v. 7 days, P<0.01
  decrease in OATP1B2 protein expression: 67.47%
OATP1B2; [25]
  decrease in OATP1B2 protein expression: 26.52%
Ugt1a1 [13]; [29]
  decrease in Ugt1a1 mRNA expression: 41.04%
Ugt1a1 [13]; [15]
  decrease in Ugt1a1 mRNA expression: 76.13%
Ugt1a1 [13]; [30]
  decrease in Ugt1a1 mRNA expression: 48.78%
Ugt1a1 [13]; [17]
  decrease in Ugt1a1 mRNA expression: 37.83%
Ugt1a1 [13]; [18]
  decrease in Ugt1a1 mRNA expression: 70.14%
Ugt1a1 [13]; [22]
  decrease in Ugt1a1 mRNA expression: 24.08%
